Source: PubChem (several laboratories)
GRK2 inh = compounds blocking aptamer binding on GRK2 – biochemical, human GRK2, bead flow cytometry, HTS, primary screen. FAM-aptamer displacement from GRK2. inhibition of aptamer binding, % at 10 µM. hit rate 0.59% among 330,000;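 active = inhibition of aptamer binding above 40%, roughly 3 SD of noise, on plates passing a quality check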;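 also: median bead fluorescence of bound FAM aptamer so fluorescent compounds give negative values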
B2AR ag = beta2AR agonists driving receptor internalization, primary screen, cell-based, FAP fluorogen, flow cytometry. Beta-2 adrenergic receptor (Homo sapiens), P07550. Am2.2-beta2AR cells. response, % (concentration not given with the values). hit rate 0.43% among 340,000;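 active = response above a set limit, near 3 SD of response in nonfluorescent compounds, cut at about 42% in these data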
Lipid droplet = inhibitors of hepatocyte lipid droplet formation, primary screen, imaging, high-throughput imaging, BODIPY stain | AML12 mouse hepatocytes, oleate lipid droplets | inhibition, % at 6.5 µM | hit rate 0.4% among 240,000;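 active = lipid droplet intensity inhibited by at least 50%, with more than 500 cells counted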
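Test system: AML12 hepatocytes (mouse); reagent: oleate loading, 100 µM; dosing: one dose, 6.5 µM compound; incubation: overnight exposure; signal: fluorescence imaging, 20x objective, two fields per well; read-out basis: % inhibition of corrected integrated BODIPY droplet signal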
Arrestin-AP2 inh = inhibitors of beta-arrestin/AP2 binding, primary screen, biochemical, GPCR trafficking, flow cytometry; FITC-arrestin peptide / GST-AP2 beads; AP2 beta2 appendage carries R879A mutation; hit rate 0.31% among 340,000; inhibition, % at 10 µM; AID 504490, 2011;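 active = inhibition above a set limit, near 3 SD of compounds lacking own fluorescence, cut at about 54% in these data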;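 also: plate controls were DMSO wells for no effect and 5 µM unlabelled arrestin peptide for full effect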
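Material – GST-tagged AP2 beta2-adaptin appendage (R879A) on 4 µm glutathione beads · Probe or stimulus – fluorescein-tagged arrestin peptide at 50 nM final · Timing – 12 min plus 1 h, RT · Detection – bead flow cytometry, FITC channel · Read-out basis – inhibition as reduced fluorescein signal on beads, percent · Medium – PBS plus Tween 20 (0.05%) and BSA (0.1%)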
NTR1 ag = agonists of human NTR1, primary screen, imaging, U2OS cells, beta-arrestin-GFP, high content; AID 493036, 2011; Neurotensin receptor type 1 (Homo sapiens), P30989; NTR1-U2OS beta-arrestin-GFP spot imaging, agonist mode; hit rate 0.17% among 330,000; activation, % at 20 µM;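 active = activation at or above 40% of the spot to cytoplasm intensity ratio, with at least 20 cells analyzed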;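 also: 0% = DMSO without peptide and 100% = 100 nM NTR1 peptide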
Target sequence (P30989 whole entry, looked up): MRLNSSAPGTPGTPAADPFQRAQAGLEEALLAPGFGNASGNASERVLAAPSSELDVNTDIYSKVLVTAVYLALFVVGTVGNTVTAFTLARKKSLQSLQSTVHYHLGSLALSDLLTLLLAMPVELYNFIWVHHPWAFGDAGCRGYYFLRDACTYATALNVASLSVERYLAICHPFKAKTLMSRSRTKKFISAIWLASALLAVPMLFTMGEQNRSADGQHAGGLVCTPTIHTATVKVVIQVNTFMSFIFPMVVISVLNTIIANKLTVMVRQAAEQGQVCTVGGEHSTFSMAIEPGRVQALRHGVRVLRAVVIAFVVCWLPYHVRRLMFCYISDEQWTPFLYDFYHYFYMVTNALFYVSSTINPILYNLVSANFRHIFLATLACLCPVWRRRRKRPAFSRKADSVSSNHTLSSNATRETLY
TAG inh = inhibitors of triacylglycerol accumulation, primary screen, cell-based, uHTS, fluorescence, H9c2. H9c2 cells, Nile Red lipid (TAG) fluorescence; cells loaded with 200 µM oleic acid. inhibition, % at 12.5 µM. hit rate 0.66% among 230,000;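 active = pattern-corrected inhibition of lipid staining of at least 50% with the nuclear-stain viability signal not falling by more than 50%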;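 also: 0% = DMSO wells and 100% = triacsin C control wells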
* hit, by the source's call; nt = no result shown. Only some compounds are listed: those with a hit (about 2% of all), similar ones and a draw of the others.

SMILES	GRK2 inh	B2AR ag	Lipid droplet	Arrestin-AP2 inh	NTR1 ag	TAG inh
CCCCCCCCOC(=O)c1cc([N+](=O)[O-])c(Sc2ncnc3nc[nH]c23)c([N+](=O)[O-])c1	nt	99.2*	nt	-6.0	nt	21.6
COc1cc(-c2ccccc2)nc2ccccc12	0.0	12.9	-7.4	-0.1	-1.8	0.1
O=C1C(Nc2ccc(O)cc2)=C/C(=N/S(=O)(=O)c2cccs2)c2ccccc21	nt	61.4*	3.5	0.9	nt	125.1
CN(C)c1ccc(C2(c3ccc(N(C)C)cc3)OC(=O)c3cc(N)ccc32)cc1	0.0	6.6	4.2	15.4	3.0	nt
FC(F)(F)c1cc(CCN2CCNC[C@@H]2CC2CCCCC2)cc(C(F)(F)F)c1	0.0	38.3	nt	5.8	11.7	137.5*
COC(=O)C1CCN(C(=O)c2cc(-c3ccco3)nc3ccccc23)CC1	76.0*	7.2	nt	6.6	0.2	-9.3
Cc1sc2nc(CSCC(=O)NC(C)(C)C)[nH]c(=O)c2c1C	1.0	17.6	2.1	54.7*	1.7	7.4
N#CCCN1CCCc2cc(N=Nc3ccc(C(F)(F)F)cc3)ccc21	2.0	9.4	38.4	-11.2	0.1	57.3*
O=C(O)c1ccccc1NS(=O)(=O)c1cccc(C(F)(F)F)c1	0.0	1.2	6.6	8.5	2.1	nt
COc1ccc(Nc2nc(N)nc(CSC(=S)N3CCCCC3C)n2)cc1 (configuration not stated)	1.0	-11.4	-14.1	-11.4	3.5	6.4
O=C(N/N=C/c1cccc(F)c1)c1cc(-c2ccco2)nc2ccccc12	43.0*	-0.7	nt	-3.3	0.5	0.9
CCN(CC)S(=O)(=O)c1ccc(OC)c(NC(=O)c2cc(C)on2)c1	1.0	-0.8	4.5	-5.7	-0.3	-1.5
O=C(c1ccccc1)C1CC=CCC1C(=O)c1ccccc1 (configuration not stated)	nt	43.8*	nt	9.1	nt	-17.4
C=CCC[C@H](Cc1ccc(F)cc1)C(=O)OC[C@@H](NC(=O)[C@@H](CC=C)CC(=O)N[C@@H](CO)Cc1ccccc1)C(C)(C)C	49.0*	4.1	nt	nt	8.6	32.6
CCc1ccc(S(=O)(=O)/N=C2/C=C(Sc3ncn[nH]3)C(=O)c3ccccc32)cc1	6.0	55.1*	-0.3	32.0	nt	nt
COc1ccc(NC(=O)c2cccc(N3C(=O)c4ccc(C(=O)Nc5ccc(OC)c(O)c5)cc4C3=O)c2)cc1O	3.0	12.1	-13.0	-13.4	2.8	17.2
CCCCn1nc(C(=O)N(CC)CC(=O)Nc2c(F)cccc2F)c2ccccc2c1=O	2.0	-5.0	nt	2.4	0.2	-1.4
CCc1nc2ccc(C(=O)Nc3ccc4c(c3)OCC(=O)N4)cn2c1N(C)C(=O)Cc1ccccc1	nt	nt	nt	nt	nt	7.2
COc1ccc(C(CCN2CCOCC2)c2c(OC)cc(OC)c3c(C)cc(=O)oc23)cc1 (configuration not stated)	nt	-9.2	15.3	4.5	-3.4	9.0
CCc1ccc(Nc2cc(C)nc3ncnn23)cc1	7.0	7.5	17.0	5.3	0.1	-6.9
O=C(Cn1cnc2c(nnn2Cc2ccccc2F)c1=O)N1CCN(c2ccccc2)CC1	0.0	1.5	3.3	-3.3	1.4	nt
O=C(Nc1cc(S(=O)(=O)Nc2ccc(Cl)cc2)ccc1N1CCCCC1)c1ccc(F)cc1	0.0	8.3	-25.1	-0.2	6.0	14.7
Cc1cc(C)c2c(N)c3ccccc3nc2n1	0.0	9.1	nt	1.9	-1.2	54.9*
CCc1ccc2nc(SCC(=O)N3CC(=O)Nc4ccccc43)c(C#N)cc2c1	4.0	-13.6	-1.4	7.3	-5.9	51.5*
COc1ccc(C(=O)/C=C/C(=O)N(CC(=O)NC2CCCCC2)Cc2ccc(F)cc2)c(O)c1	nt	123.3*	-52.3	15.8	nt	15.0
SMILES	GRK2 inh	B2AR ag	Lipid droplet	Arrestin-AP2 inh	NTR1 ag	TAG inh
O=C(CN1C(=O)C2CCCCC2C1=O)Nc1cc([N+](=O)[O-])ccc1F (configuration not stated)	27.0	-0.4	nt	-2.9	-0.3	-4.4
COc1cccc(CNC(=O)C2CCN(Cc3cnn(-c4ccccc4)c3-n3cccc3)CC2)c1	1.0	-4.7	nt	-1.8	0.5	-15.2
O=C(Nc1nc2ccccc2s1)c1ccc(OCC2CCCO2)cc1 (configuration not stated)	0.0	2.1	51.9*	-7.4	3.0	nt
CC(C)n1cc(NC(=O)c2cc(-c3ccccc3)on2)cn1	0.0	-8.9	nt	2.7	-1.4	50.3*
COc1cc(C(=O)NC2CCN(C)CC2)ccc1Nc1ncc2c(n1)N(C1CCCCC1)CCC(=O)N2C	nt	-11.3	nt	16.5	nt	96.0*
O=C(Cc1ccccc1)NNc1c2ccccc2nc2ccccc12	5.0	-9.7	-3.6	11.2	5.9	-15.3
CNC(=O)c1nnsc1S(=O)c1ccc(Cl)cc1 (configuration not stated)	nt	2.0	-14.7	17.2	5.9	nt
CCn1c(CCl)nc2cc(S(=O)(=O)N3CCOCC3)ccc21	2.0	nt	nt	nt	1.7	0.6
COc1ccc2[nH]cc(/C=C/C(=O)c3ccccc3)c2c1	1.0	14.1	7.9	-21.1	4.1	1.6
O=C1/C(=C\c2ccc(Cl)c(Cl)c2)CN(C(=O)CCN2CCOCC2)C/C1=C/c1ccc(Cl)c(Cl)c1	nt	51.8*	nt	-6.4	nt	62.7*
C=CCOc1ccc(C[C@H](N)C(=O)NC[C@H]2O[C@@H](n3cnc4c(N)ncnc43)[C@H](O)[C@@H]2O)cc1	43.0*	-5.0	nt	-5.8	1.7	-12.4
